Secretion, half-life and T1/2 data for eight compounds are collected here from ChEMBL document CHEMBL1129419, “1-Aminocyclobutanecarboxylic acid derivatives as novel structural elements in bioactive peptides: application to tuftsin analogs” (J Med Chem, 1996).

Data set [1] can be described thus: Compound was evaluated for the secretion of interleukin-6 (IL-6) by macrophages incubated in the presence of antigen Keyhole Limpet Hemocyanin (KLH) at concentration of 2 x 10E-8 M. It counts as functional. Put shortly: (§1)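 Thioglycollate-elicited peritoneal macrophages from (BALB/c x C3H.eb)F1 mice (6-8 weeks), >90% pure, cultured at 10⁶/mL in DMEM for 48 h at 37 °C, 5% CO₂. Incubated 20 h in triplicate with KLH plus peptide (2 × 10^-7 to 2 × 10^-9 M). Pooled supernatants were assayed for IL-6 by B9 hybridoma proliferation ([³H]thymidine, 2-fold dilutions), giving arbitrary units with KLH alone set at 1000 units. Three experiments were averaged.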

Data set [2] can be described thus: Compound was evaluated for the secretion of interleukin-6 (IL-6) by macrophages incubated in the presence of antigen Keyhole Limpet Hemocyanin (KLH) at concentration of 2 x 10E-7 M. It counts as functional. Put shortly: as §1
A short description of data set [3]: Plasma half life of compound reported. The class given is ADME, cell-free. Put shortly:
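Peptide (0.5 mg) was incubated in 0.5 mL human serum at 37 °C. Aliquots were taken at 0-240 min, boiled at 90-95 °C for 5 min, diluted with water and centrifuged. Intact peptide was quantified by isocratic RP-HPLC at 220 nm, with peak area referenced to an internal serum peak and time 0 set at 100%. Half-life was read from the degradation time course.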

Data set [4] in a line: Compound was evaluated for the secretion of interleukin-6 (IL-6) by macrophages incubated in the presence of antigen Keyhole Limpet Hemocyanin (KLH) at concentration of 2 x 10E-9 M. The class given is functional. An outline of the steps: as §1

Where a SMILES comes first, the peptide text is derived from it.

For the compound `NCCCC[C@H](NC(=O)[C@]1(N)C[C@H](CO)C1)C(=O)N1CCC[C@H]1C(=O)N[C@@H](CCCN=C(N)N)C(=O)O`, the Secretion in data set [1] is given as 29%; in data set [2], 125%.
Consider `C[C@@H]1CC[C@]1(NC(=O)[C@H](CCCCN)NC(=O)[C@@H](N)[C@@H](C)O)C(=O)N[C@@H](CCCNC(=N)N)C(=O)O` (stereo in doubt; 27), for which the Secretion in data set [2] came out at 30%.
For the compound `C[C@@H](O)[C@H](N)C(=O)N[C@]1(C(=O)N2CCC[C@H]2C(=O)N[C@@H](CCCN=C(N)N)C(=O)O)C[C@@H](CN)C1`, the Secretion amounted to 54% in data set [1] and 68% in data set [2].
The half-life is the time needed for the level to fall by half in the phase considered. `C[C@@H](O)[C@H](N)C(=O)N[C@@H](CCCCN)C(=O)N1CCC[C@H]1C(=O)N[C@]1(C(=O)O)C[C@@H](CN=C(N)N)C1` returned a half-life in data set [3] of 11 min.
In the case of `C[C@@H](O)[C@H](N)C(=O)N[C@@H](CCCCN)C(=O)N1CCC[C@H]1C(=O)N[C@@H](CCCN=C(N)N)C(=O)O` (H-TKPR-OH), the Secretion in data set [4] was 32%; in data set [1], 42%; in data set [2], 78%.
Compound `C[C@@H]1CC[C@]1(NC(=O)[C@H](CCCCN)NC(=O)[C@@H](N)[C@@H](C)O)C(=O)N[C@@H](CCCNC(=N)N)C(=O)O` (stereo in doubt; 27b) yielded a T1/2 in data set [3] of 15 min.
With `C[C@@H](O)[C@H](N)C(=O)NC1(C(=O)N2CCC[C@H]2C(=O)N[C@@H](CCCN=C(N)N)C(=O)O)CC(CCN)C1` (some centres undefined), the half-life in data set [3] stood at 13 min.
In the case of `C[C@@H]1CC[C@]1(NC(=O)[C@H](CCCCN)NC(=O)[C@@H](N)[C@@H](C)O)C(=O)N[C@@H](CCCNC(=N)N)C(=O)O` (stereo in doubt; 27a), the Secretion in data set [1] amounted to 95%; in data set [2], 141%. This compound also displayed a half-life in data set [3] of 25 min.
